The source of these data is ChEMBL document CHEMBL1212905, “Schisanartane nortriterpenoids with diverse post-modifications from Schisandra propinqua” (J Nat Prod, 2010).

For orientation: IC50 means the midpoint of a concentration-inhibition curve. Read a high IC50 as lower potency.

Common to all, as to type: functional, cell-based
The subject of experiment [1] is HT-29. As to the kind of experiment: Cytotoxicity against human HT-29 cells after 72 hrs by SRB assay. The note with it: HT-29, 72 h. The method in brief: (§1)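 Adherent cells plated 24 h before treatment and exposed continuously to compound at 100, 10, 1 and 0.1 µM for 72 h. Cells were then fixed and stained with sulforhodamine B, and IC50 was determined. Amrubicin hydrochloride served as the positive control.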
(In general: Sulforhodamine B stains cellular protein and so reports cell mass.)

For experiment [2], the system named is A549. Briefly: Cytotoxicity against human A549 cells after 72 hrs by SRB assay. The note with it: A549, 72 h. The method in brief: as §1
Experiment [3] relates to K562. Briefly: Cytotoxicity against human K562 cells after 72 hrs by SRB assay. The note with it: K562, 72 h.

Structures can show the parent of a compound that is named as a salt. Some results are limits rather than exact numbers.

As to `C[C@@H]1C(=O)O[C@H]2[C@@H]1O[C@]13O[C@@]4(CC[C@]5(C)C(=O)[C@](C)(O)[C@H]2[C@H]15)C[C@]12OC(=O)C[C@H]1O[C@@](C)(CO)[C@@H]2CC[C@H]4C3=O` [SCHISANDILACTONE I], the IC50 in experiment [1], in experiment [2] and in experiment [3] was greater than 100 µM each time.

For the compound `C[C@@H]1C(=O)O[C@H]2[C@@H]1O[C@]13O[C@@]4(CC(=O)[C@]5(C)C(=O)[C@](C)(O)[C@H]2[C@@H]51)C[C@]12OC(=O)C[C@H]1O[C@@](C)(CO)[C@@H]2CC[C@H]4[C@H]3O` [SCHISANDILACTONE G], the IC50 in experiment [1], in experiment [2] and in experiment [3] was greater than 100 µM in each case.

`C[C@@H]1C(=O)O[C@H]2[C@@H]1O[C@]13O[C@@]4(CC[C@]5(C)C(=O)[C@](C)(O)[C@@]2(O)[C@H]15)C[C@]12OC(=O)C[C@H]1O[C@@](C)(CO)[C@@H]2C[C@@H]1O[C@@]14C3=O` [SCHISANDILACTONE J]: the IC50 in experiment [1], in experiment [2] and in experiment [3] was greater than 100 µM each time.

For `CC1=C[C@@H]2O[C@]34O[C@@]5(CC[C@]6(C)C(=O)[C@](C)(O)[C@]2(OC1=O)[C@H]36)C[C@]12OC(=O)C[C@H]1O[C@@](C)(CO)[C@@H]2CC[C@@]5(O)C4=O` [SCHISANDILACTONE A], the IC50 in experiment [1], in experiment [2] and in experiment [3] was greater than 100 µM in each case.

Consider `CC1=C[C@@H]([C@@H]2[C@H]3[C@](C)(C(=O)C[C@]45C[C@]67OC(=O)C[C@H]6O[C@@](C)(CO)[C@@H]7CC[C@@H]4[C@@H](O)[C@@]3(O)O5)C(=O)[C@]2(C)O)OC1=O` [SCHISANDILACTONE E], for which the IC50 in experiment [1], in experiment [2] and in experiment [3] was greater than 100 µM throughout.

As to `C[C@@H]1C(=O)O[C@H]2[C@@H]1O[C@]13O[C@@]4(CC(=O)[C@]5(C)C(=O)[C@](C)(O)[C@@]2(O)[C@@H]51)C[C@]12OC(=O)C[C@H]1O[C@@](C)(CO)[C@@H]2CC[C@@H]4[C@H]3O` [SCHISANDILACTONE H], the IC50 in experiment [1], in experiment [2] and in experiment [3] was greater than 100 µM in each case.

Regarding `C[C@H]1C(=O)O[C@@H]2[C@H]1O[C@@]1(C)C(=O)[C@@]3(C)CC[C@]45C[C@]67OC(=O)C[C@H]6OC(C)(C)[C@@H]7C[C@H](O)[C@H]4C(=O)[C@@](O)(O5)[C@H]3[C@@]21O` [SCHISANDILACTONE C], the IC50 in experiment [1], in experiment [2] and in experiment [3] was greater than 100 µM in each case.

As for `CC1=C[C@@H]([C@]2(O)[C@H]3[C@](C)(CC[C@]45C[C@]67OC(=O)C[C@H]6OC(C)(C)[C@@H]7C[C@@H](O)[C@H]4C(=O)[C@@]3(O)O5)C(=O)[C@]2(C)O)OC1=O` [SCHISANDILACTONE F], the IC50 in experiment [1], in experiment [2] and in experiment [3] was greater than 100 µM throughout.

In the case of `CC(=O)[C@]1(N)Cc2c(O)c3c(c(O)c2[C@@H](O[C@H]2C[C@H](O)[C@H](O)CO2)C1)C(=O)c1ccccc1C3=O` [AMRUBICIN HYDROCHLORIDE], the IC50 is 4.57 µM in experiment [1], 0.94 µM in experiment [2] and 1.2 µM in experiment [3].

As for `C[C@H]1C(=O)O[C@@H]2[C@H]1O[C@@]1(C)C(=O)[C@@]3(C)CC[C@]45C[C@]67OC(=O)C[C@H]6OC(C)(C)[C@@H]7C[C@@H](O)[C@H]4C(=O)[C@@](O)(O5)[C@H]3[C@@]21O` [SCHISANDILACTONE D], the IC50 in experiment [1], in experiment [2] and in experiment [3] was greater than 100 µM throughout.

Regarding `C[C@H]1C(=O)O[C@@H]2[C@H]1O[C@]1(C)[C@H]2[C@H]2[C@](C)(CC[C@]34C[C@]56OC(=O)C[C@H]5OC(C)(C)[C@@H]6C[C@H](O)[C@H]3C(=O)[C@@]2(O)O4)[C@@H]1O` [SCHISANDILACTONE B], the IC50 in experiment [1], in experiment [2] and in experiment [3] was greater than 100 µM each time.
